Source: ChEMBL document CHEMBL1151739, “Probes for narcotic receptor mediated phenomena. 37. Synthesis and opioid binding affinity of the final pair of oxide-bridged phenylmorphans, the ortho- and para-b-isomers and their N-phenethyl analogues, and the synthesis of the N-phenethyl analogues of the ortho- and para-d-isomers” (J Med Chem, 2008)
pKi: −log10 of the molar value.

Legend:
Mu-type opioid receptor [1] = target: T1, Mu-type opioid receptor (Homo sapiens, UniProt P35372); test: Binding affinity to mu opioid receptor
T1 sequence (P35372 whole entry): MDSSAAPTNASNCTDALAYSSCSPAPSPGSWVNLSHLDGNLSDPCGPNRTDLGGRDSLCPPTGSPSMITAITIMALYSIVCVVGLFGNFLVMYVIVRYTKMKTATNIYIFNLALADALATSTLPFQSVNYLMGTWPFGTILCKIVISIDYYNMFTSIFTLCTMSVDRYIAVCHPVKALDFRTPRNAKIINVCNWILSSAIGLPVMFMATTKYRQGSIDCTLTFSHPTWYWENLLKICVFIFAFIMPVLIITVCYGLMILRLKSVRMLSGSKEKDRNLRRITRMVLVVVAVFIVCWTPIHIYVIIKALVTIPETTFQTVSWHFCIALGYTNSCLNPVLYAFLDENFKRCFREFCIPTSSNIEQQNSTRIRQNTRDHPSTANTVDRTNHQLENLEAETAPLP

Mu-type opioid receptor [2] = target: T1, Mu-type opioid receptor; test: Displacement of [125I]IOXY from human recombinant mu opioid receptor expressed in CHO cells; format: cell-based
How it was run: (§1)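 Radioligand displacement run in CHO cells stably transfected to express the μ-, δ- or κ-opioid receptor, each receptor in its own line. The method follows the authors' earlier procedure. Each value comes from n=3 determinations.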

[3] = target: Kappa-type opioid receptor (Homo sapiens, UniProt P41145); test: Displacement of [125I]IOXY from human recombinant kappa opioid receptor expressed in CHO cells; format: cell-based; how it was run: as §1
Sequence of Kappa-type opioid receptor (P41145 whole entry): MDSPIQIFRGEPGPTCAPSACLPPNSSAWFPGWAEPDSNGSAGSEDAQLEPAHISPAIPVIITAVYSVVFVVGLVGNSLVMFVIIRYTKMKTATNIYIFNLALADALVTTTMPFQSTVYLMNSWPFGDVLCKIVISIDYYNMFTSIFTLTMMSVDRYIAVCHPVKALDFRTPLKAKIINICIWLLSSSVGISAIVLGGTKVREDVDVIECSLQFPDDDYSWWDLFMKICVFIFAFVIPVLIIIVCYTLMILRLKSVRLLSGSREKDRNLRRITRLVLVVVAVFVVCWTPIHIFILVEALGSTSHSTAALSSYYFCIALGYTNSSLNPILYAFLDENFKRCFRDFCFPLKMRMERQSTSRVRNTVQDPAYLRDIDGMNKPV

[4] = target: Delta-type opioid receptor (Homo sapiens, UniProt P41143); test: Displacement of [125I]IOXY from human recombinant delta opioid receptor expressed in CHO cells; format: cell-based; how it was run: as §1
Sequence of Delta-type opioid receptor (P41143 whole entry): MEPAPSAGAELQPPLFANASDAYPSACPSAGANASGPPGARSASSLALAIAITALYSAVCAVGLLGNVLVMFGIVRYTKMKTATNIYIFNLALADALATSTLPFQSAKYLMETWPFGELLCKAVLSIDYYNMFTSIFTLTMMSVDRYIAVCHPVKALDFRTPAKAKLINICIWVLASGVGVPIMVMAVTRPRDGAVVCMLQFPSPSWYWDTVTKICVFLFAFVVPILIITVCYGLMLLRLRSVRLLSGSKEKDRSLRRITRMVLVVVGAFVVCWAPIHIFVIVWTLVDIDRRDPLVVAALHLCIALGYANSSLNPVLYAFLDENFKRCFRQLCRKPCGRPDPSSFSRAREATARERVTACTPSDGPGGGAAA

SMILES	pKi (Mu-type opioid receptor [1])	pKi (Mu-type opioid receptor [2])	pKi [3]	pKi [4]
Oc1cccc2c1O[C@@H]1[C@@H]3CCC[C@]21CCN3CCc1ccccc1	8.15			
Oc1ccc2c(c1)[C@]13CCC[C@H](C1)N(CCc1ccccc1)C[C@@H]3O2 (relative stereo)		5.91	6.25	5.60
